Active and inactive are the calls of the source. The calls are words filed in the database; no cut-off is given here.
Tests used:
[1] = target: T1, Zinc finger protein GLI1 (Homo sapiens) (UniProt P08151); assay: Inhibition of exogenously transfected human Gli1-mediated transcriptional activity in mouse C3H10T1/2 cells at 20 uM after 24 hrs by luciferase reporter gene assay; assay type: cell-based; conditions: C3H 10T1/2
T1 sequence (whole entry): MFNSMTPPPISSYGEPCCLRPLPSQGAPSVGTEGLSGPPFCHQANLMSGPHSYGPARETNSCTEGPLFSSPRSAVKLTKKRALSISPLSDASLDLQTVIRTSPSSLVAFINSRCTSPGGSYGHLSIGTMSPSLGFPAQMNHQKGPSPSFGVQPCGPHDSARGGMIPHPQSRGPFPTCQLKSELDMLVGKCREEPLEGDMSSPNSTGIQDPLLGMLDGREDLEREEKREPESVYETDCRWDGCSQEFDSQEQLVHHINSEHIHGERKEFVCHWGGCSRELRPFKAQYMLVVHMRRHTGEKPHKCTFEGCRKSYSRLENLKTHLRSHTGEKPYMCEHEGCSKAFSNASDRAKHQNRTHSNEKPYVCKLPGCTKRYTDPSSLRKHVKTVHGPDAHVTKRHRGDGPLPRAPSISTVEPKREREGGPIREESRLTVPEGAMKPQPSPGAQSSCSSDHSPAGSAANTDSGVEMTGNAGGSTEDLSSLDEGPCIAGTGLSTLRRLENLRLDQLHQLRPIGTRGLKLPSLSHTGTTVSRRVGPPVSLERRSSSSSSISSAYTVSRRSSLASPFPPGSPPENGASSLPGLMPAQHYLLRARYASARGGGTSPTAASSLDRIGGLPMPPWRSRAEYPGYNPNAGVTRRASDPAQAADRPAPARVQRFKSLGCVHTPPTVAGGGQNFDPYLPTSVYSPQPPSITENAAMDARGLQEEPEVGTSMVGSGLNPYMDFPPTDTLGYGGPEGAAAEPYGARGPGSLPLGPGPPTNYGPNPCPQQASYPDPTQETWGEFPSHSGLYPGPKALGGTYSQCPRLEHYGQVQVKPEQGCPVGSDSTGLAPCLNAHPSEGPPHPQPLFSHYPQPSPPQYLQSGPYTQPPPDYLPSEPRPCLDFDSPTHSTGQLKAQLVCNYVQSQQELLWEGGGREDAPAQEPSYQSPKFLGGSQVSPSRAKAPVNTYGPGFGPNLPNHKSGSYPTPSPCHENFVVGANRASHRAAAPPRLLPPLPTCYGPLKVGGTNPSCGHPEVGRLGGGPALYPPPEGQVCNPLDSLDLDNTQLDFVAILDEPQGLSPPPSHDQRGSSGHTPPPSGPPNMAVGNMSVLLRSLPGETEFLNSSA
Method in brief: (§1)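 They were replated 18 h later, given compound or DMSO 6 h after plating, and exposed for 24 h at 37 °C, 5% CO2. Lysate was read by dual luciferase as firefly/Renilla, triplicate, DMSO = 0%. IC50 came from curve fitting.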

[2] = target: T1, Zinc finger protein GLI1 (Homo sapiens); assay: Inhibition of exogenously transfected human Gli1-mediated transcriptional activity in mouse C3H10T1/2 cells at 40 uM after 24 hrs by luciferase reporter gene assay; assay type: cell-based; conditions: C3H 10T1/2; method in brief: as §1
SJRH30 = assay: Cytotoxicity against human Rh30 cells at 40 uM/well after 68 hrs by alamar blue assay; assay type: functional, cell-based
Method in brief: (§2)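 Cells plated in appropriate medium 24 h before compound. A 10 mM DMSO stock was diluted in EMEM to 160 µM (4×) and added in triplicate to a final 40 µM. Incubated 68 h at 37 °C, then Alamar Blue for 4 h at 37 °C. Fluorescence read at ex 510/em 590 nm. Viability taken relative to DMSO control wells.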

MDA-MB-231 = assay: Cytotoxicity against human MDA-MB-231 cells at 40 uM/well after 68 hrs by alamar blue assay; assay type: functional, cell-based; method in brief: as §2
Daoy = assay: Cytotoxicity against human DaOY cells at 40 uM/well after 68 hrs by alamar blue assay; assay type: functional, cell-based; method in brief: as §2
DU-145 = assay: Cytotoxicity against human DU145 cells at 40 uM/well after 68 hrs by alamar blue assay; assay type: functional, cell-based; method in brief: as §2
Raji = assay: Cytotoxicity against human Raji cells at 40 uM/well after 68 hrs by alamar blue assay; assay type: functional, cell-based; method in brief: as §2
HepG2 = assay: Cytotoxicity against human HepG2 cells at 40 uM/well after 68 hrs by alamar blue assay; assay type: functional, cell-based; method in brief: as §2
LN-229 = assay: Cytotoxicity against human LN229 cells at 40 uM/well after 68 hrs by alamar blue assay; assay type: functional, cell-based; method in brief: as §2
BJ = assay: Cytotoxicity against human TERT-immortalized human BJ cells at 40 uM/well after 68 hrs by alamar blue assay; assay type: cell-based; method in brief: as §2
C3H 10T1/2 [3] = assay: Inhibition of human Gli1 protein expression exogenously transfected in mouse C3H10T1/2 cells at 20 uM by Western blot analysis; assay type: functional, cell-based
C3H 10T1/2 [4] = assay: Inhibition of human Gli1 protein expression exogenously transfected in mouse C3H10T1/2 cells at 40 uM by Western blot analysis; assay type: functional, cell-based
C3H 10T1/2 [5] = assay: Inhibition of Photinus pyralis luciferase expression exogenously transfected in mouse C3H10T1/2 cell lysate at 20 uM after 40 mins at room temperature by promega steady-glo luciferase assay; assay type: functional, cell-free
C3H 10T1/2 [6] = assay: Inhibition of Photinus pyralis luciferase expression exogenously transfected in mouse C3H10T1/2 cell lysate at 40 uM after 40 mins at room temperature by promega steady-glo luciferase assay; assay type: functional, cell-free
C3H 10T1/2 [7] = assay: Inhibition of Photinus pyralis luciferase expression exogenously transfected in mouse C3H10T1/2 cell lysate at 60 uM after 40 mins at room temperature by promega steady-glo luciferase assay; assay type: functional, cell-free
C3H 10T1/2 [8] = assay: Inhibition of Photinus pyralis and Renilla luciferase expression exogenously transfected in mouse C3H10T1/2 cell lysate at 20 uM after 40 mins at room temperature by promega steady-glo luciferase assay; assay type: functional, cell-free
C3H 10T1/2 [9] = assay: Inhibition of Photinus pyralis and Renilla luciferase expression exogenously transfected in mouse C3H10T1/2 cell lysate at 40 uM after 40 mins at room temperature by promega steady-glo luciferase assay; assay type: functional, cell-free
C3H 10T1/2 [10] = assay: Inhibition of Photinus pyralis and Renilla luciferase expression exogenously transfected in mouse C3H10T1/2 cell lysate at 60 uM after 40 mins at room temperature by promega steady-glo luciferase assay; assay type: functional, cell-free
C3H 10T1/2 [11] = assay: Inhibition of Renilla luciferase expression exogenously transfected in mouse C3H10T1/2 cell lysate at 20 uM after 40 mins at room temperature by promega steady-glo luciferase assay; assay type: functional, cell-free
C3H 10T1/2 [12] = assay: Inhibition of Renilla luciferase expression exogenously transfected in mouse C3H10T1/2 cell lysate at 40 uM after 40 mins at room temperature by promega steady-glo luciferase assay; assay type: functional, cell-free
C3H 10T1/2 [13] = assay: Inhibition of Renilla luciferase expression exogenously transfected in mouse C3H10T1/2 cell lysate at 60 uM after 40 mins at room temperature by promega steady-glo luciferase assay; assay type: functional, cell-free
Zinc finger protein GLI2 = Zinc finger protein GLI2 (Homo sapiens, UniProt P10070); assay: Inhibition of exogenously transfected human Gli2 delta-N-mediated transcriptional activity in mouse C3H10T1/2 cells after 24 hrs by luciferase reporter gene assay; assay type: cell-based; conditions: c3h 10t1/2
Zinc finger protein GLI2, sequence (P10070 whole entry, looked up): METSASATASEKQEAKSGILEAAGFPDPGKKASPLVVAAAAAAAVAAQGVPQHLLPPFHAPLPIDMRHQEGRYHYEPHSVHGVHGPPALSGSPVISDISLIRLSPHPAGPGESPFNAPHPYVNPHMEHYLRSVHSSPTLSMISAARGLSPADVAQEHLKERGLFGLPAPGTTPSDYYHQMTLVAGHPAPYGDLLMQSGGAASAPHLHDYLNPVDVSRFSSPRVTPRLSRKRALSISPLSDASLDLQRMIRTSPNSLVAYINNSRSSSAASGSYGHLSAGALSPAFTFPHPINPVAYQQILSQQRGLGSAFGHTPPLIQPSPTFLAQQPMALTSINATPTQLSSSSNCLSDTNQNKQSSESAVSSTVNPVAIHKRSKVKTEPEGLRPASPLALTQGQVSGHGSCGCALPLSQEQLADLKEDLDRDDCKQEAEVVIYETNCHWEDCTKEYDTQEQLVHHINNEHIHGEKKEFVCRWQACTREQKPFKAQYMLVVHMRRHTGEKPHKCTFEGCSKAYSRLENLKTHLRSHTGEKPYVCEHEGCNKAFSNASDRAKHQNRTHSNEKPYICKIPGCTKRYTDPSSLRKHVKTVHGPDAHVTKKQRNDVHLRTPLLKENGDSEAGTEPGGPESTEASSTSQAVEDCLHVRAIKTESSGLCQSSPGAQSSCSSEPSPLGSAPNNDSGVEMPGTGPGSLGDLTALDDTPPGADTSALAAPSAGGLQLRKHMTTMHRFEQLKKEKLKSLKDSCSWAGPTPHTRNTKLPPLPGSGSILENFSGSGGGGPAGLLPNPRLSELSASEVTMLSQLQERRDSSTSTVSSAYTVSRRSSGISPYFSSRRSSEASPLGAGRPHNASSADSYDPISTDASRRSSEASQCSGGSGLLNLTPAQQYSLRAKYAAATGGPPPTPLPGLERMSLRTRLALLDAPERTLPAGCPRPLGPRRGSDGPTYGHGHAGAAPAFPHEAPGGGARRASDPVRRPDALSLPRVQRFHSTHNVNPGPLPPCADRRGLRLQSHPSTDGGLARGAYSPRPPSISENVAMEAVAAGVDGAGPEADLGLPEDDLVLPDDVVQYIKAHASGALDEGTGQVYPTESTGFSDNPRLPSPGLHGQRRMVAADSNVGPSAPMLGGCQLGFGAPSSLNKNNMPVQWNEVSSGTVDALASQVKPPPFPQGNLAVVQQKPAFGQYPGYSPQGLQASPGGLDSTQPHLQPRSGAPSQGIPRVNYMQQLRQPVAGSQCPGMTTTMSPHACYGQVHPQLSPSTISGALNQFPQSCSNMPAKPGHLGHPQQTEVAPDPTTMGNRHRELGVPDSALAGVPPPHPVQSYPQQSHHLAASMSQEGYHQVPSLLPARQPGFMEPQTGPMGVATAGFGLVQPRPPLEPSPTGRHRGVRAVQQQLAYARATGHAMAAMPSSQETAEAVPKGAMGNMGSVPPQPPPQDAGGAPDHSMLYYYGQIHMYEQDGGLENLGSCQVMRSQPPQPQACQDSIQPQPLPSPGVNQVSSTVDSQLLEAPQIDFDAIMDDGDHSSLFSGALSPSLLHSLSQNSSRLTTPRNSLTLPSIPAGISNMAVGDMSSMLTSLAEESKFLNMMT
Method in brief: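 C3H10T1/2 reporter assay run as for hGli1, but with an amino-terminal repressor-domain-deleted hGli2 (ΔNhGli2) in place of hGli1, plus GliLuc-BS and pRL-TK via Fugene6. Compound or DMSO was given for 24 h at 37 °C. Read-out was dual luciferase firefly/Renilla in triplicate, with dose-response curve fitting.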

[14] = Stability in mouse C3H10T1/2 cells assessed as compound degradation at 40 uM after 24 hrs by LCMS analysis; assay type: ADME, cell-based; conditions: c3h 10t1/2, 24 h
[15] = target: T1, Zinc finger protein GLI1 (Homo sapiens); assay: Inhibition of endogenously overexpressed Gli1-mediated transcriptional activity in human Rh30 cells at 10 uM after 24 hrs by luciferase reporter gene assay; assay type: cell-based
Method in brief: (§3)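 Human Rh30 rhabdomyosarcoma cells (endogenous Gli1, no exogenous Gli1) in RPMI-1640 with 10% FBS were transfected overnight with Fugene6, GliLuc-BS (500 ng/mL) and pRL-CMV (2.5 ng/mL). Cells were replated, given compound or DMSO 18 h later, and exposed for 24 h at 37 °C, 5% CO2. Read-out was dual luciferase firefly/Renilla, triplicate, DMSO = 0%.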

[16] = target: T1, Zinc finger protein GLI1 (Homo sapiens); assay: Inhibition of endogenously overexpressed Gli1-mediated transcriptional activity in human Rh30 cells at 20 uM after 24 hrs by luciferase reporter gene assay; assay type: cell-based; method in brief: as §3
[17] = target: T1, Zinc finger protein GLI1 (Homo sapiens); assay: Inhibition of endogenously overexpressed Gli1-mediated transcriptional activity in human Rh30 cells at 40 uM after 24 hrs by luciferase reporter gene assay; assay type: cell-based; method in brief: as §3
C3H 10T1/2 [18] = assay: Selectivity ratio of IC50 for exogenously transfected human Gli2 delta-N-mediated transcriptional activity in mouse C3H10T1/2 cells to IC50 for exogenously transfected human Gli1-mediated transcriptional activity in mouse C3H10T1/2 cells; assay type: cell-based
Method in brief: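 Ratio of IC50 values from dose-response curves of dual-luciferase Gli-reporter activity in C3H10T1/2 cells. Cells were transfected with ΔNhGli2 versus hGli1, plus GliLuc-BS and pRL-TK, and exposed to compound for 24 h at 37 °C. Triplicate data.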

[19] = Cytotoxicity against mouse C3H10T1/2 cells; assay type: cell-based; conditions: c3h 10t1/2

| inhibition [1] | inhibition [2] | Compound | Activity (SJRH30) | Activity (MDA-MB-231) | Activity (Daoy) | Activity (DU-145) | Activity (Raji) | Activity (HepG2) | Activity (LN-229) | Activity (BJ) | inhibition (C3H 10T1/2 [3]) | inhibition (C3H 10T1/2 [4]) | inhibition (C3H 10T1/2 [5]) | inhibition (C3H 10T1/2 [6]) | inhibition (C3H 10T1/2 [7]) | inhibition (C3H 10T1/2 [8]) | inhibition (C3H 10T1/2 [9]) | inhibition (C3H 10T1/2 [10]) | inhibition (C3H 10T1/2 [11]) | inhibition (C3H 10T1/2 [12]) | also measured |
| --- | --- | --- | --- | --- | --- | --- | --- | --- | --- | --- | --- | --- | --- | --- | --- | --- | --- | --- | --- | --- | --- |
| Active | Active | CCCN(CCc1ccc(O)cc1)C(=O)[C@@H](C)c1cccc(C(=O)c2ccccc2)c1 | Active | Active | Active | Active | Active | inactive | inactive | Non-toxic | inactive | inactive | inactive | inactive | inactive | inactive | inactive | inactive | inactive | inactive | inhibition (C3H 10T1/2 [13]): inactive; IC50 (Zinc finger protein GLI2): 23.9 µM; Stability [14]: Stable; inhibition [15]: Active; inhibition [16]: Active; inhibition [17]: Active; fold change (FC) (C3H 10T1/2 [18]): 3 |
| Active | Active | C[C@H](C(=O)NCCc1ccc(O)cc1)c1cccc(C(=O)c2ccccc2)c1 | Active | Active | Active | Active | Active | inactive | inactive | Non-toxic | inactive | inactive | inactive | inactive | inactive | inactive | inactive | inactive | inactive | inactive | Activity [19]: Non-toxic; inhibition (C3H 10T1/2 [13]): inactive; IC50 (Zinc finger protein GLI2): 35.2 µM; Stability [14]: Stable; inhibition [15]: Active; inhibition [16]: Active; inhibition [17]: Active |
